# HTRA1 inh: HTRA1 serine protease inhibitors, primary screen, biochemical, fluorescence polarization, HTS; hit rate 0.5% among 340,000; Q92743; AID 504803, 2011; recombinant HTRA1, FP-rhodamine activity-based probe; inhibition, % at 5.96 µM; in the data active means inhibition above about 36%;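 further: 0% = enzyme with DMSO and 100% = wells lacking enzyme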
# PME-1 inh: PME-1 inhibitors via competitive probe labeling, primary screen, biochemical, fluorescence polarization, FP-Rh probe, HTS; recombinant PME-1; hit rate 0.53% among 320,000; AID 2130, 2009; inhibition, % at 5.9 µM;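 active means inhibition above the campaign mean of all compounds plus 3 SD, cut at about 26% in these data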;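 further: competitive labeling of PME-1 active site by serine hydrolase directed probe; 0% = PME-1 with DMSO and 100% = wells lacking PME-1 enzyme; inhibitors block probe labeling so polarization falls and inhibition rises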
# Target sequence (Q9Y570 whole entry, looked up): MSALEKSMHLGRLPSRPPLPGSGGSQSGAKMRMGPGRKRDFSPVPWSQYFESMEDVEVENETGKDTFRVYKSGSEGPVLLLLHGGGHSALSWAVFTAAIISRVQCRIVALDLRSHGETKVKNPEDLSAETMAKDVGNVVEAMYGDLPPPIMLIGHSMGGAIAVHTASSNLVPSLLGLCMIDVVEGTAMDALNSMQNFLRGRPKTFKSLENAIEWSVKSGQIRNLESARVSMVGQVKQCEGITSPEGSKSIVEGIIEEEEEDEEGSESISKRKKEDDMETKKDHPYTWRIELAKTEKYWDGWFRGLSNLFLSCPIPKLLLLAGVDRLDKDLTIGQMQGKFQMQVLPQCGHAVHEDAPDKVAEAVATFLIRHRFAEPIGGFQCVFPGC
# mABHD4 FP: ABHD4 inhibitors, primary screen, biochemical, fluorescence polarization, mouse; (Lyso)-N-acylphosphatidylethanolamine lipase (Mus musculus), Q8VD66; purified mABHD4, FP-Rh probe fluorescence polarization; inhibition, % at 8.92 µM; hit rate 0.54% among 370,000;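 active means inhibition exceeding the mean over every tested compound plus 3 SD, cut at about 30% in these data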;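 further: 0% = plate median of compound wells and 100% = S159A mutant with DMSO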
#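 Doses – 8.92 µM, single dose · Material – wild-type mouse ABHD4 protein · Replication – single well per compound (singlicate) · Measure – percent inhibition of probe binding, normalized to plate controls · Schedule – 45 min compound pre-incubation plus 60 min probe step, 25 °C · Detection – fluorescence polarization with parallel and perpendicular emission, 525/598 nm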
# Fam108B counter: mouse Fam108B serine hydrolase inhibitors, primary screen, counter-screen for RBBP9 inhibitor project, biochemical, fluorescence polarization; recombinant Fam108B, FP-Rh probe fluorescence polarization; inhibition, % at 9.51 µM; hit rate 0.33% among 300,000; AID 1947, 2009;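 active means inhibition above the screen mean inhibition plus 3 SD, computed separately per campaign, cut at about 18% in these data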;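 further: inhibitors lower polarization as less probe binds the enzyme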
# SIAE inh: human SIAE inhibitors, primary screen, biochemical, fluorescence polarization, FP-Rh probe, 1536-well HTS. hit rate 0.69% among 370,000. SIAE FP-Rh probe binding. inhibition, % at 9.66 µM. AID 1053197, 2014;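 active means inhibition above a cutoff: mean of compounds within the control limits plus 3 SD of those, cut at about 17% in these data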;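 further: 0% = plate median of compound wells and 100% = probe without SIAE protein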
# TCR CD3 inh: inhibitors of human TCR-CD3 interaction, primary screen, biochemical, fluorescence, TAMRA-labeled TCR probe. hit rate 0.37% among 360,000. inhibition, % at 9.4 µM. T-cell receptor (TCR). AID 651800, 2012;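 further: recombinant mutant TCR 2C K166C tagged with TAMRA read by polarization; 0% = receptor in buffer alone and 100% = receptor with positive control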
# Fam108b inh conf: mouse Fam108b serine hydrolase inhibitors, confirmation, counter-screen for RBBP9 inhibitor project, biochemical, fluorescence polarization, triplicate; shares compounds with Fam108B counter; recombinant Fam108b, FP-Rh probe fluorescence polarization; inhibition, % at 9.51 µM; hit rate 44% among 930; AID 1978, 2009;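 active means inhibition above a limit from the primary screen, the mean over all compounds plus 3 SD, cut at about 19% in these data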;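 further: 0% = median of active Fam108b wells and 100% = catalytically dead S170A mutant; inhibitors free the probe so polarization falls as inhibition rises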
# Fam108b ABPP HTS: inhibition of mouse Fam108b by HTS hits, late-stage follow-up, biochemical, gel-based ABPP, soluble recombinant form; shares compounds with Fam108B counter; fluorophosphonate probe; inhibition, % at 20 µM; hit rate 44% among 260; AID 588649, 2011; in the data active means inhibition above about 40%
# HTRA1 conf: HTRA1 protease inhibitors, retest, confirmation, biochemical, fluorescence polarization; shares compounds with HTRA1 inh; recombinant HTRA1, FP-rhodamine activity-based probe; inhibition, % at 5.96 µM; hit rate 66% among 1,600; AID 540248, 2011;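 active means mean inhibition over three repeats above a set limit taken from the earlier primary screen, cut at about 37% in these data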;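 further: 0% = HTRA1 with DMSO and 100% = wells lacking HTRA1; inhibitors block probe binding so polarization drops and inhibition rises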
# BSA TAMRA ctr: compounds interfering with TAMRA-BSA probe, counter-screen for TCR-CD3 interaction inhibitor project, biochemical, fluorescence, TAMRA-labeled BSA | shares compounds with TCR CD3 inh | TAMRA-labeled BSA probe fluorescence counterscreen | inhibition, % at 9.4 µM | hit rate 10% among 1,200 | AID 652035, 2013; in the data active means inhibition above about 23%;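 further: 0% = buffer low control and 100% = reference high control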
# TCR-CD3 inh conf: TCR-CD3 interaction inhibitors, retest, confirmation, biochemical, fluorescence, TAMRA-labeled TCR probe | hit rate 48% among 1,200 | TAMRA-labeled TCR probe fluorescence binding assay | inhibition, % at 9.4 µM | shares compounds with TCR CD3 inh
# * hit, by the source's call; . = not tested or not shown; + = active, no number. Shown are actives, neighbours in structure and some others; about 1.8% of the full set was active somewhere. Unless noted, no stated cut-off is given here; in the data, active means inhibition above about 19%; inactive means the rest.
SMILES,HTRA1 inh,PME-1 inh,mABHD4 FP,Fam108B counter,SIAE inh,TCR CD3 inh,Fam108b inh conf,HTRA1 conf,others
CC(=O)Oc1ccc2occ(C(=O)c3cccs3)c2c1,-8,-6,5,0,-2,4,.,.,
O=C1OC(Nc2cc(Br)cc3cccnc23)c2ccccc21 (configuration not stated),45*,28*,88*,47*,34*,37*,7,13,BSA TAMRA ctr=7;TCR-CD3 inh conf=7
CCCOC(=O)C1C2C=CC3(CN(c4ccc(Cl)c(F)c4)C(=O)C13)O2 (configuration not stated),2,-5,-1,-2,49*,-5,.,.,
NC1=C(Br)C(=O)c2ccccc2C1=O,-48,7,7,5,-5,-6,.,.,
Fc1ccccc1/C=N/Nc1ncnc2ccccc12,13,14,6,-2,-9,6,.,.,
C/C(=N\NC(=O)c1ccc(-c2ccccc2)cc1)C1C(=O)c2ccccc2C1=O,36*,17,22,27*,9,29*,25*,58*,BSA TAMRA ctr=-7;TCR-CD3 inh conf=38*
COc1cccc(/C=N/Nc2ncnc3scc(-c4ccccc4)c23)c1O,45*,17,8,23*,3,4,3,2,
Cc1cccc(OCC(C)CN2CCC(C(O)(c3ccccc3)c3ccccc3)CC2)c1 (configuration not stated),.,.,1,.,8,.,.,.,
Oc1ccc(N=Cc2ccc(-c3cccs3)s2)cc1,62*,51*,86*,28*,45*,43*,62*,-27,Fam108b ABPP HTS=0
Oc1ccc(CNc2ccccc2C(F)(F)F)c2cccnc12,.,.,17,.,4,.,.,.,
COc1cc(NC(=O)C2CCN(c3nnc(-n4cccc4)s3)CC2)cc(OC)c1,.,.,-9,.,-4,.,.,.,
COc1ccc(S(=O)(=O)/N=C2\C=C(Nc3ccc(O)cc3)C(=O)c3ccccc32)cc1,84*,36*,75*,28*,40*,0,37*,+,Fam108b ABPP HTS=65*
COC(=O)c1cn(-c2ccc(-c3noc4c3C(=O)N(CC(=O)N3CCOCC3)CC4)cc2)nn1,.,.,-5,.,-4,.,.,.,
COc1cccc2c1NC(C(=O)O)C1CC=CC21 (configuration not stated),62*,14,.,53*,.,.,16,61*,
CCOc1ccc(NC(=O)c2ccc(N3CC4CC(C3)c3cccc(=O)n3C4)c(NC(=O)c3cccnc3)c2)cc1 (configuration not stated),1,2,0,-2,4,-1,.,.,
Cc1cc(SCC(=O)c2ccc(O)c(O)c2)n2nc(C)c(-c3ccccc3)c2n1,56*,15,24,18*,5,25*,-16,65*,BSA TAMRA ctr=-2;TCR-CD3 inh conf=48*
Cc1nn(-c2ccccc2)c(Cl)c1C=NNc1ccc(S(=O)(=O)Nc2ccccc2C(=O)O)cc1[N+](=O)[O-],.,.,.,.,.,.,.,.,Fam108b ABPP HTS=0
O=C(CNC(=O)c1cccc(Br)c1)N/N=C/c1cc(Br)cc(Br)c1O,17,5,7,-2,8,48*,.,.,BSA TAMRA ctr=-13;TCR-CD3 inh conf=36*

# Compound activity deposited in PubChem by The Scripps Research Institute Molecular Screening Center.
